Key:
[1] = test system: HT-29; test: Compound level in HT-29 cells after 96 h; format: functional, cell-based; conditions: Homo sapiens
Procedure, shortened: (§1)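 HT29 experiment B: 5 mM DFMO for 120 h before addition and throughout a further 96 h; refed at 96 h. Cells without DFMO cultured 96 h in total. Polyamines measured as nmol/mg protein (detection limit 0.2). SD from at least four separate experiments.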

[2] = test system: HT-29; test: Compound level in HT-29 cells after 72 h; format: functional, cell-based; conditions: Homo sapiens
[3] = test system: SV3T3; test: Compound level in DFMO-treated SV3T3 cells at 0 h; format: functional, cell-based; conditions: Mus musculus
Procedure, shortened: (§2)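 SV-3T3 fibroblasts (experiment A) held in 5 mM DFMO for 72 h before polyamine addition and throughout a further 72 h. Intracellular polyamines expressed as nmol/mg protein (detection limit 0.05). SD from at least four separate experiments, or duplicate where no SD is given.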

[4] = test system: SV3T3; test: Compound level in SV3T3 cells after 96 hr; format: functional, cell-based; conditions: Mus musculus
[5] = test system: L1210; test: Compound level in L1210 cells after 72 h; format: functional, cell-based; conditions: Mus musculus
Procedure, shortened: (§3)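 L1210 cells held in 5 mM DFMO for 72 h before polyamine addition and through a further 72 h, refed at 72 h; controls without DFMO cultured 72 h in total. Intracellular polyamines reported as nmol/mg protein (detection limit 0.2). Mean ± SD from at least four separate experiments.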

[6] = test system: L1210; test: Compound level in 72 hr DFMO (5 mM)-treated L1210 cells after exposure to 10 uM spermidine; format: functional, cell-based; conditions: Mus musculus; procedure, shortened: as §3
[7] = test system: HT-29; test: Compound level in 72 hr DFMO (5 mM)-treated HT-29 cells after exposure to 25 uM 1-methylspermine; format: functional, cell-based; conditions: Homo sapiens
Procedure, shortened: (§4)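 HT29 cells pretreated with 5 mM DFMO for 120 h, then polyamine added and culture continued with DFMO for 72 h (experiment A); refed at 96 h. Cellular polyamine content given as nmol/mg protein (detection limit 0.2). SD from at least four separate experiments.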

[8] = test system: SV3T3; test: Compound level in 72 hr DFMO (5 mM)-treated SV3T3 cells after exposure to 25 uM 1-methylspermidine; format: functional, cell-based; conditions: Mus musculus; procedure, shortened: as §2
[9] = Retention time was determined; format: ADME
[10] = test system: L1210; test: Compound level in 72 hr DFMO (5 mM)-treated L1210 cells after exposure to 10 uM 1-methylspermine; format: functional, cell-based; conditions: Mus musculus; procedure, shortened: as §3
[11] = test system: HT-29; test: Compound level in 72 hr DFMO (5 mM)-treated HT-29 cells after exposure to 10 uM 1-methylspermidine; format: functional, cell-based; conditions: Homo sapiens; procedure, shortened: as §4
[12] = test system: L1210; test: Compound level in 72 hr DFMO (5 mM)-treated L1210 cells after exposure to 10 uM 1-methylspermidine; format: functional, cell-based; conditions: Mus musculus; procedure, shortened: as §3
[13] = test system: SV3T3; test: Compound level in 72 h DFMO (5 mM)-treated SV3T3 cells after exposure to 10 uM 1-methylspermidine; format: functional, cell-based; conditions: Mus musculus; procedure, shortened: as §2
[14] = test system: SV3T3; test: Compound level in 72 hr DFMO (5 mM)-treated SV3T3 cells after exposure to 1 uM 1-methylspermidine; format: functional, cell-based; conditions: Mus musculus; procedure, shortened: as §2
[15] = test system: HT-29; test: Compound level in 72 hr DFMO (5 mM)-treated HT-29 cells after exposure to 25 uM 1-methylspermidine; format: functional, cell-based; conditions: Homo sapiens; procedure, shortened: as §4
[16] = test system: SV3T3; test: Compound level in 72 hr DFMO (5 mM)-treated SV3T3 cells after exposure to 25 uM 1-methylspermine; format: functional, cell-based; conditions: Mus musculus; procedure, shortened: as §2
[17] = test system: HT-29; test: Compound level in 72 hr DFMO (5 mM)-treated HT-29 cells after exposure to 10 uM 1-methylspermine; format: functional, cell-based; conditions: Homo sapiens; procedure, shortened: as §4
[18] = test system: SV3T3; test: Compound level in 72 hr DFMO (5 mM)-treated SV3T3 cells after exposure to 10 uM 1-methylspermine; format: functional, cell-based; conditions: Mus musculus; procedure, shortened: as §2
[19] = test system: SV3T3; test: Compound level in 72 hr DFMO (5 mM)-treated SV3T3 cells after exposure to 1 uM 1-methylspermine; format: functional, cell-based; conditions: Mus musculus; procedure, shortened: as §2
[20] = test system: L1210; test: Compound level in 72 hr DFMO (5 mM)-treated L1210 cells after exposure to 10 uM 1,12-dimethylspermine; format: functional, cell-based; conditions: Mus musculus; procedure, shortened: as §3
[21] = test system: SV3T3; test: Compound level in 96 hr DFMO (5 mM)-treated SV3T3 cells after exposure to 25 uM 1,12-dimethylspermine; format: functional, cell-based; conditions: Mus musculus
[22] = test system: SV3T3; test: Compound level in 72 hr DFMO (5 mM)-treated SV3T3 cells after exposure to 1 uM 1,12-dimethylspermine; conditions: Mus musculus
[23] = test system: HT-29; test: Compound level in 72 hr DFMO (5 mM)-treated HT-29 cells after exposure to 25 uM 1,12-dimethylspermine; format: functional, cell-based; conditions: Homo sapiens, in the assay text read “120 hr” for “72 hr”; procedure, shortened: as §1
[24] = test system: HT-29; test: Compound level in 72 hr DFMO (5 mM)-treated HT-29 cells after exposure to 10 uM 1,12-dimethylspermine; format: functional, cell-based; conditions: Homo sapiens, in the assay text read “120 hr” for “72 hr”; procedure, shortened: as §1
[25] = test system: SV3T3; test: Compound level in 96 hr DFMO (5 mM)-treated SV3T3 cells after exposure to 10 uM 1,12-dimethylspermine; format: functional, cell-based; conditions: Mus musculus

**Q.** Which Level (nM (mg of protein)-1) [1] does the source give for NCCCCN here?
**A.** 5.9

**Q.** What about the Level (nM (mg of protein)-1) [2] of the same molecule?
**A.** 4.4

**Q.** And the Level (nM (mg of protein)-1) [3]?
**A.** 0.5

**Q.** What about the Level (nM (mg of protein)-1) [4] of the same molecule?
**A.** 0.9

**Q.** And the Level (nM (mg of protein)-1) [5]?
**A.** 5.8

**Q.** What about the Level (nM (mg of protein)-1) [6] of the same molecule?
**A.** 0.8

**Q.** Which Level (nM (mg of protein)-1) [7] does the source give for CC(N)CCNCCCCNCCCN (stereo unspecified) here?
**A.** 24.2

**Q.** What about the Level (nM (mg of protein)-1) [8] of the same molecule?
**A.** 4.4

**Q.** And the tR [9]?
**A.** 40.5 min

**Q.** What about the Level (nM (mg of protein)-1) [10] of the same molecule?
**A.** 63.4

**Q.** What about the Level (nM (mg of protein)-1) [11] of the same molecule?
**A.** 7.8

**Q.** What about the Level (nM (mg of protein)-1) [12] of the same molecule?
**A.** 7.8

**Q.** What about the Level (nM (mg of protein)-1) [13] of the same molecule?
**A.** 4.2

**Q.** And the Level (nM (mg of protein)-1) [14]?
**A.** 2.4

**Q.** What about the Level (nM (mg of protein)-1) [15] of the same molecule?
**A.** 8.6

**Q.** And the Level (nM (mg of protein)-1) [16]?
**A.** 33.1

**Q.** And the Level (nM (mg of protein)-1) [17]?
**A.** 21.3

**Q.** What about the Level (nM (mg of protein)-1) [18] of the same molecule?
**A.** 33.7

**Q.** And the Level (nM (mg of protein)-1) [19]?
**A.** 11.8

**Q.** What does the source list for CC(N)CCNCCCCNCCC(C)N (stereo unspecified)?
**A.** Level (nM (mg of protein)-1) [20]: 61.9; tR [9]: 40.9 min; Level (nM (mg of protein)-1) [21]: 24.8; Level (nM (mg of protein)-1) [22]: 4.2; Level (nM (mg of protein)-1) [23]: 17.3; Level (nM (mg of protein)-1) [24]: 18.2; Level (nM (mg of protein)-1) [25]: 29.4

Source: ChEMBL document CHEMBL1125378, “alpha-Methyl polyamines: metabolically stable spermidine and spermine mimics capable of supporting growth in cells depleted of polyamines” (J Med Chem, 1992)
